Results pooled from the literature.
Lines come from different studies, so protocols differ.
Read-out: cell growth or viability

Compound | cell line | technique | tested at | time | measurement | value
Cc1cccc2c(CNCC3(N4CCCC4)COC3)c[nH]c12 | U-87 MG | – | 30 µM | 48 h | viability | 3.42%
Cc1cc(N(CCO)CCO)ccc1C(=O)O | SN12K1 | – | – | – | IC50 | > 10 µg/mL
Cc1c(Cc2cccc(N(C)S(=O)(=O)CCCNCCCC(=O)N3CCN(c4ccc(Nc5c(C(N)=O)cnc6ccc(-c7cnc8ccccc8c7)cc56)cc4C(F)(F)F)CC3)c2)c(=O)oc2cc(OC(=O)N(C)C)ccc12 | HCT-116 | CCK-8 | – | – | GI50 | 5470 nM
O=c1c2ccccc2nc(S)n1-c1ccccc1 | HCT-116 | LDH | 200 µg/mL | 24 h | viability | 73.5%
Cc1cc(N(CCO)CCO)ccc1C=O | SN12K1 | – | – | – | IC50 | > 10 µg/mL
CC[C@@]1(OC(=O)CN)C(=O)OCc2c1cc1n(c2=O)Cc2cc3cc4c(cc3nc2-1)OCO4 | HCT-116 | MTT | – | – | IC50 | 25 nM
Cc1cccc2[nH]cc(CNCC3(N4CCCC4)COC3)c12 | U-87 MG | – | 30 µM | 48 h | viability | 52.5%
CC[C@@]1(OC(=O)C(C)c2ccc(CC(C)C)cc2)C(=O)OCc2c1cc1n(c2=O)Cc2cc3cc4c(cc3nc2-1)OCO4 (stereo partly shown) | HCT-116 | MTT | – | – | IC50 | > 5000 nM
CC1=C(O)C(=O)C=C2C1=CC=C1[C@@]2(C)CC[C@@]2(C)[C@@H]3C[C@](C)(C(=O)OCCCn4cc(C=O)c5ccccc54)CC[C@]3(C)CC[C@]12C | AGS | MTT | – | 48 h | IC50 | 320 nM
CC[C@H](C)[C@H](N)C(=O)O[C@]1(CC)C(=O)OCc2c1cc1n(c2=O)Cc2cc3cc4c(cc3nc2-1)OCO4 | HCT-116 | MTT | – | – | IC50 | 64 nM
COc1cccc2c1C(=O)c1c(O)c3c(c(O)c1C2=O)C[C@@](O)(C(=O)CO)C[C@@H]3O[C@H]1C[C@H](N)[C@H](O)[C@H](C)O1 | SK-OV-3 | – | – | 48 h | IC50 | 1.2 µg/mL
CC[C@@]1(OC(=O)C(C)c2cccc(C(=O)c3ccccc3)c2)C(=O)OCc2c1cc1n(c2=O)Cc2cc3cc4c(cc3nc2-1)OCO4 (stereo partly shown) | HCT-116 | MTT | – | – | IC50 | 302 nM
COc1cc2c(c3c1C(=O)C[C@@H](c1ccccc1)O3)[C@H]1[C@@H](O2)OC(C)(C)[C@@H]1OC(C)=O | Raji | MTS | – | 48 h | IC50 | > 10000 nM
